Data: ChEMBL document CHEMBL1765045, “Fine-tuning the selectivity of aldosterone synthase inhibitors: structure-activity and structure-selectivity insights from studies of heteroaryl substituted 1,2,5,6-tetrahydropyrrolo[3,2,1-ij]quinolin-4-one derivatives” (J Med Chem, 2011)

Target: T1, Cytochrome P450 11B2, mitochondrial (Homo sapiens, UniProt P19099)
T1 sequence (P19099 whole entry): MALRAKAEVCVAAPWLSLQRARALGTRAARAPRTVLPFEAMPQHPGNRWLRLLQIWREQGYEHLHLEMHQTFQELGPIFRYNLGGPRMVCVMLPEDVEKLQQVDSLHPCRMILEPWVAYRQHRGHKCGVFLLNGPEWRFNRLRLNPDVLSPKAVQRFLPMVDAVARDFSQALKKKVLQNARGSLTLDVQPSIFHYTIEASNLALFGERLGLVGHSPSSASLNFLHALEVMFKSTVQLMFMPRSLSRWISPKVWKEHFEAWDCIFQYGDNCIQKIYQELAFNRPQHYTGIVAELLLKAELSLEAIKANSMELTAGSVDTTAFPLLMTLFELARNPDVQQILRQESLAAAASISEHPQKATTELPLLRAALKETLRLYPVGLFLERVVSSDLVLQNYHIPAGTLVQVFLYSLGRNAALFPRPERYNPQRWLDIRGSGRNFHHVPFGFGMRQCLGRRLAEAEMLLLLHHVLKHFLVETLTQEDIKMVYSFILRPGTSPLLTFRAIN
Assay: Inhibition of human CYP11B2 expressed in hamster V79 MZh cells assessed as conversion of [4-14C]-11-deoxycorticosterone substrate at 500 nM by HPTLC assay
Type: cell-based
Conditions: V79MZh
Method in brief: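 V79 MZh cells expressing human CYP11B2 given [4-14C]-11-deoxycorticosterone, 100 nM, with inhibitor at a single 500 nM concentration. Ethyl acetate extraction, then HPTLC/phosphoimager readout of conversion. Percent inhibition is the mean of at least three experiments.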

inhibition at 0.5 µM [%]	SMILES
96	O=C1CCc2cc(-c3cncc(C(F)(F)F)c3)cc3c2N1CC3
92	O=C1CCc2cc(-c3cncc(-c4cccc(O)c4)c3)cc3c2N1CC3
98	O=C1CCc2cc(-c3cncc4ccccc34)cc3c2N1CC3
96	S=C1CCc2cc(-c3cccnc3)cc3c2N1CC3
81	O=C1CCc2cc(-c3cncnc3)cc3c2N1CC3
92	O=C1CCc2cc(-c3cncc(-c4cccc(OC(F)(F)F)c4)c3)cc3c2N1CC3

Target: T2, CYP17 (Homo sapiens, UniProt P05093)
T2 sequence (P05093 whole entry): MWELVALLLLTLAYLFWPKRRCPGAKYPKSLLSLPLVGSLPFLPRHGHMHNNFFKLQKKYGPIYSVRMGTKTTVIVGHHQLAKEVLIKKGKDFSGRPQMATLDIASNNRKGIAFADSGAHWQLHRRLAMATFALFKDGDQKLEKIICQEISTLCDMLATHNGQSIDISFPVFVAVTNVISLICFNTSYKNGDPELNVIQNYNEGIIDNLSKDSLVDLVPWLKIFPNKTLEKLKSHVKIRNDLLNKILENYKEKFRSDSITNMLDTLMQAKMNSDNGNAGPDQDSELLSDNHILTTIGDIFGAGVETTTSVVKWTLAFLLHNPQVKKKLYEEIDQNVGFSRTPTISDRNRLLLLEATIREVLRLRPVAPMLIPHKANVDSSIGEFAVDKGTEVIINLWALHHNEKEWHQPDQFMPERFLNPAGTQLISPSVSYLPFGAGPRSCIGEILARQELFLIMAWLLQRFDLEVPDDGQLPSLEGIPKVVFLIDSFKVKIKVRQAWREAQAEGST
Assay: Inhibition of human CYP17 expressed in Escherichia coli using progesterone substrate at 2 uM
Conditions: recombinant human CYP17 expressed in Escherichia coli, probe progesterone
Method in brief: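 50000g sediment of E. coli homogenate recombinantly expressing human CYP17. Progesterone substrate at 25 μM, inhibitor tested at 2 μM.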

inhibition at 2 µM [%]	SMILES
6	O=C1CCc2cc(-c3cncc4ccccc34)cc3c2N1CC3
11	S=C1CCc2cc(-c3cccnc3)cc3c2N1CC3
5	O=C1CCc2cc(-c3cncnc3)cc3c2N1CC3

Target: T1, Cytochrome P450 11B2, mitochondrial
Assay: Inhibition of human CYP11B2 expressed in hamster V79 MZh cells assessed as conversion of [4-14C]-11-deoxycorticosterone substrate by HPTLC assay
Type: cell-based
Conditions: not given
Method in brief: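 Hamster V79 MZh fibroblasts expressing human CYP11B2 incubated with [4-14C]-11-deoxycorticosterone (100 nM) and inhibitor at ≥3 concentrations; reaction stopped with ethyl acetate, steroids extracted after shaking and centrifugation (10000g, 2 min). Substrate conversion read by HPTLC with phosphoimaging.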

IC50 [nM]	SMILES
5.9	O=C1CCc2cc(-c3cncc(C(F)(F)F)c3)cc3c2N1CC3
1.2	O=C1CCc2cc(-c3cncc(-c4cccc(O)c4)c3)cc3c2N1CC3
0.2	O=C1CCc2cc(-c3cncc4ccccc34)cc3c2N1CC3
1.2	S=C1CCc2cc(-c3cccnc3)cc3c2N1CC3
56	O=C1CCc2cc(-c3cncnc3)cc3c2N1CC3
16	O=C1CCc2cc(-c3cncc(-c4cccc(OC(F)(F)F)c4)c3)cc3c2N1CC3

Target: T3, Cytochrome P450 11B1, mitochondrial (Homo sapiens, UniProt P15538)
T3 sequence (P15538 whole entry): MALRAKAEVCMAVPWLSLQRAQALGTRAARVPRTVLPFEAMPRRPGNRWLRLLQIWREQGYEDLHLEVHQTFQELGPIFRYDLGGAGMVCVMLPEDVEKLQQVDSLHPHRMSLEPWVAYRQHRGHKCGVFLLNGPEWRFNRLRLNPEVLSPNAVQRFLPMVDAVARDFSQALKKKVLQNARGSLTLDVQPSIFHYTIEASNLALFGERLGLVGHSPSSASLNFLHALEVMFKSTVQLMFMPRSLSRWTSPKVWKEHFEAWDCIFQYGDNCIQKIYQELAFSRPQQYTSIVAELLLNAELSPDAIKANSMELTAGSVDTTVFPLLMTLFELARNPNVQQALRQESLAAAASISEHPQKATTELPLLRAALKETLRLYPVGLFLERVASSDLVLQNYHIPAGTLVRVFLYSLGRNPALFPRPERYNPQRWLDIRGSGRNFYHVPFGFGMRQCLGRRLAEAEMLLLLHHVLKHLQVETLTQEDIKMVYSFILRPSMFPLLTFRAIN
Assay: Inhibition of human CYP11B1 expressed in hamster V79 MZh cells assessed as conversion of [4-14C]-11-deoxycorticosterone substrate by HPTLC assay
Type: cell-based
Conditions: not given
Method in brief: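 V79 MZh hamster fibroblasts stably expressing human CYP11B1 or CYP11B2 incubated with [4-14C]-11-deoxycorticosterone, 100 nM, plus inhibitor at ≥3 concentrations. Reaction stopped with ethyl acetate, steroids extracted into the organic phase, and substrate conversion quantified by HPTLC with phosphoimaging. IC50 is the mean of at least three experiments.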

IC50 [nM]	SMILES
141	O=C1CCc2cc(-c3cncc(C(F)(F)F)c3)cc3c2N1CC3
44	O=C1CCc2cc(-c3cncc(-c4cccc(O)c4)c3)cc3c2N1CC3
13	O=C1CCc2cc(-c3cncc4ccccc34)cc3c2N1CC3
333	S=C1CCc2cc(-c3cccnc3)cc3c2N1CC3
28500	O=C1CCc2cc(-c3cncnc3)cc3c2N1CC3
2060	O=C1CCc2cc(-c3cncc(-c4cccc(OC(F)(F)F)c4)c3)cc3c2N1CC3
